In PubChem BioAssay AID624290 (Broad Institute, 2012):
Activity calls are given as the source filed them.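 Rule for the calls: active = compounds dimming the MITF-driven luciferase signal, with fitted AC50 at most twice the top tested dose; inconclusive = flat curves with moderate signal drop, or poor-quality fits; inactive = the rest.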

Experiment: decrease of TRPM1 reporter luminescence in SK-MEL-5 – cell-based, dry powder samples, set 2, MITF inhibitor project, dose response (AID 624290)
Conditions: SK-MEL-5 TRPM1-promoter luciferase reporter, 24 h; at 35 µM (top of the series)
Outline: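 Assay system – TRPM1 promoter–luciferase reporter stably expressed in SK-MEL-5 melanoma cells · Timing – compound pinned one day after plating, 24 h exposure at 37 °C · Measured by – luciferase luminescence with SteadyGlo reagent, 5 min room-temperature incubation · Measure – luminescence change reflecting TRPM1 promoter activity, decrease as inhibition · Control set – parthenolide positive control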

Compound: O=C(NC1=C(N2CCCCC2)C(=O)c2ccccc2C1=O)c1ccc(Br)cc1
- activity change, negative = inhibition: -0.221% (inactive)
